The source made the active and inactive calls. The calls are words filed in the database; no cut-off is given here.
Legend:
Assay type in all cases: functional, cell-based
Huh-7 [1] = experiment: Growth inhibition of human HuH7 cells incubated for 48 hrs by Giemsa staining
In short: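 Cells grown overnight, compound added from DMSO solution, then incubated 48 h more. Attached cells stained with Giemsa and photographed; qualitative read-out.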

Huh-7 [2] = experiment: Induction of cell death in human HuH7 cells at 2.5 to 40 uM incubated for 72 hrs by SRB assay
In short: (§1)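 Cells seeded and grown 24 h at 37 °C, then treated 72 h in triplicate. Fixed with cold 10% TCA 1 h at 4 °C, stained with 0.4% SRB in 1% acetic acid 10 min, washed in 1% acetic acid. Dye solubilized in 10 mM Tris base; absorbance read at 515 nm. Normalized to DMSO control and Tz; three independent experiments.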

HCT-116 [3] = experiment: Induction of cell death in human HCT116 cells at 2.5 to 40 uM incubated for 72 hrs by SRB assay; in short: as §1
MCF7 [4] = experiment: Induction of cell death in human MCF7 cells at 2.5 to 40 uM incubated for 72 hrs by SRB assay; in short: as §1
HepG2 = experiment: Cytotoxicity against human HepG2 cells incubated for 72 hrs by SRB assay; settings: HepG2, 72 h
In short: (§2)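 Cells grown in DMEM with 10% FCS, 2 mM L-glutamine, NEAA and antibiotics at 37 °C, 5% CO2, then seeded at 1000–5000 cells/well and grown 24 h. Compounds were added from DMSO for 72 h, following NCI guidelines. Cells were fixed in cold 10% TCA for 1 h at 4 °C and stained with 0.4% SRB in 1% acetic acid for 10 min. Bound dye was dissolved in 10 mM Tris and absorbance read at 515 nm.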

[5] = Cytotoxicity against human MV cells incubated for 72 hrs by SRB assay; in short: as §2
[6] = Cytotoxicity against human FOCUS cells incubated for 72 hrs by SRB assay; in short: as §2
HCT-116 [7] = experiment: Cytotoxicity against human HCT116 cells incubated for 72 hrs by SRB assay; settings: HCT-116, 72 h; in short: as §2
T47D = experiment: Cytotoxicity against human T47D cells incubated for 72 hrs by SRB assay; in short: as §2
BT-20 = experiment: Cytotoxicity against human BT20 cells incubated for 72 hrs by SRB assay; settings: BT-20, 72 h; in short: as §2
CAMA-1 = experiment: Cytotoxicity against human CAMA1 cells incubated for 72 hrs by SRB assay; settings: CAMA-1, 72 h; in short: as §2
MFE-296 = experiment: Cytotoxicity against human MFE296 cells incubated for 72 hrs by SRB assay; settings: MFE-296, 72 h; in short: as §2
Huh-7 [8] = experiment: Cytotoxicity against human HuH7 cells incubated for 72 hrs by SRB assay; settings: Huh-7, 72 h; in short: as §2
MCF7 [9] = experiment: Cytotoxicity against human MCF7 cells incubated for 72 hrs by SRB assay; settings: MCF7, 72 h; in short: as §2

SMILES	growth inhibition (GI) (Huh-7 [1])	also measured
CCOC(=O)[C@@H]1CSC(c2ccccc2)N1C(=O)c1cn(CCCCCCO)nn1 (stereo not given in full)	inactive	
O=C(O)CN(C[C@@H]1CSC(c2ccccc2)N1C(=O)c1ccccc1)C(=O)c1c(F)c(F)c(F)c(F)c1F (stereo not given in full)	inactive	
CCCCCCC(=O)N(CC(=O)O)C[C@@H]1CSC(c2ccccc2)N1C(=O)c1ccccc1 (stereo not given in full)	inactive	
CCOC(=O)[C@@H]1CSC(c2ccccc2)N1C(=O)c1cn(CCc2ccc(F)cc2)nn1 (stereo not given in full)	inactive	
CC(C)(C)C(=O)N(CC(=O)O)C[C@@H]1CSC(c2ccccc2)N1C(=O)c1ccccc1 (stereo not given in full)	inactive	
Cc1cn(CC(=O)N2C(c3ccccc3)SC[C@H]2C(=O)NC(C)(C)C)c(=O)[nH]c1=O (stereo not given in full)	inactive	Activity (Huh-7 [2]): inactive; Activity (HCT-116 [3]): inactive; Activity (MCF7 [4]): inactive
CCCCCCCCCCC(=O)N(CC(=O)OC)C[C@@H]1CSC(c2ccccc2)N1C(=O)c1ccccc1 (stereo not given in full)	inactive	
Cc1cn(CC(=O)N2C(c3ccccc3)SC[C@H]2C(=O)NCc2ccccc2)c(=O)[nH]c1=O (stereo not given in full)	inactive	
CCCCCCCCCCC(=O)N(CC(=O)O)C[C@@H]1CSC(c2ccccc2)N1C(=O)c1ccccc1 (stereo not given in full)	inactive	
O=C(c1c(F)c(F)c(F)c(F)c1F)N(CCc1ccsc1)C[C@@H]1CSC(c2ccccc2)N1C(=O)c1ccccc1 (stereo not given in full)	inactive	
COC(=O)CN(C[C@@H]1CSC(c2ccccc2)N1C(=O)c1ccccc1)C(=O)C(C)(C)C (stereo not given in full)	inactive	
CCCCCCC(=O)N(CC(=O)OC)C[C@@H]1CSC(c2ccccc2)N1C(=O)c1ccccc1 (stereo not given in full)	inactive	
CCOC(=O)[C@@H]1CSC(c2ccccc2)N1C(=O)c1cn(CC(=O)OCc2ccccc2)nn1 (stereo not given in full)	inactive	
O=c1[nH]cc(F)c(=O)[nH]1 [FLUOROURACIL]		IC50 (HepG2): 5700 nM; IC50 [5]: 9970 nM; IC50 [6]: 7690 nM; IC50 (HCT-116 [7]): 18700 nM; IC50 (T47D): 8910 nM; IC50 (BT-20): 47300 nM; IC50 (CAMA-1): 1280 nM; IC50 (MFE-296): 30700 nM
CCOC(=O)[C@@H]1CSC(c2ccccc2)N1C(=O)c1cn(CC2OCOC2(C)C)nn1 (stereo not given in full)	inactive	
Cc1cn(CC(=O)N2C(c3ccccc3)SC[C@H]2C(=O)NCCc2ccccc2)c(=O)[nH]c1=O (stereo not given in full)	inactive	
CCCCCCC(=O)N(CCc1ccsc1)C[C@@H]1CSC(c2ccccc2)N1C(=O)c1ccccc1 (stereo not given in full)	inactive	
CCOC(=O)[C@@H]1CSC(c2ccccc2)N1C(=O)c1cn(CCCNC(=O)C(F)(F)F)nn1 (stereo not given in full)	inactive	
COC(=O)CN(C[C@@H]1CSC(c2ccccc2)N1C(=O)c1ccccc1)C(=O)c1c(F)c(F)c(F)c(F)c1F (stereo not given in full)	inactive	
CCCCCCC(C)NC(=O)[C@@H]1CSC(c2ccccc2)N1C(=O)Cn1cc(C)c(=O)[nH]c1=O (stereo not given in full)	inactive	
CCOC(=O)[C@@H]1CSC(c2ccccc2)N1C(=O)c1cn(CCc2ccccc2)nn1 (stereo not given in full)	inactive	
CCOC(=O)[C@@H]1CSC(c2ccccc2)N1C(=O)c1cn(CC(O)CO)nn1 (stereo not given in full)	inactive	
CC[C@@]1(O)C(=O)OCc2c1cc1n(c2=O)Cc2cc3ccccc3nc2-1 [CAMPTOTHECIN]		IC50 (HepG2): 10 nM; IC50 (Huh-7 [8]): 150 nM; IC50 [5]: < 1000 nM; IC50 [6]: < 1000 nM; IC50 (HCT-116 [7]): < 1000 nM; IC50 (T47D): < 1000 nM; IC50 (MCF7 [9]): < 1000 nM; IC50 (BT-20): 70 nM; IC50 (CAMA-1): 70 nM; IC50 (MFE-296): < 1000 nM
CC(C)(C)C(=O)N(CCc1ccsc1)C[C@@H]1CSC(c2ccccc2)N1C(=O)c1ccccc1 (stereo not given in full)	inactive	Activity (Huh-7 [2]): inactive; Activity (HCT-116 [3]): inactive; Activity (MCF7 [4]): inactive
CCCCCCCCCCC(=O)N(CCc1ccsc1)C[C@@H]1CSC(c2ccccc2)N1C(=O)c1ccccc1 (stereo not given in full)	inactive	
CCCCCCCCCCCCNC(=O)[C@@H]1CSC(c2ccccc2)N1C(=O)Cn1cc(C)c(=O)[nH]c1=O (stereo not given in full)	inactive	
CCOC(=O)[C@@H]1CSC(c2ccccc2)N1C(=O)c1cn(CCc2ccsc2)nn1 (stereo not given in full)	inactive	Activity (Huh-7 [2]): inactive; Activity (HCT-116 [3]): inactive; Activity (MCF7 [4]): inactive
CCOC(=O)Cn1cc(C(=O)N2C(c3ccccc3)SC[C@H]2C(=O)OCC)nn1 (stereo not given in full)	inactive	
CCOC(=O)[C@@H]1CSC(c2ccccc2)N1C(=O)c1cn(Cc2ccccc2)nn1 (stereo not given in full)	inactive	
Cc1cn(CC(=O)N2C(c3ccccc3)SC[C@H]2C(=O)NC(C)C)c(=O)[nH]c1=O (stereo not given in full)	inactive	

— ChEMBL document CHEMBL2086235, “A novel thiazolidine compound induces caspase-9 dependent apoptosis in cancer cells” (Bioorg Med Chem, 2012)
